Source: ChEMBL document CHEMBL2029264, “Indole-based fibrates as potential hypolipidemic and antiobesity agents” (J Med Chem, 2012)

Assays:
Format in all cases: functional
[1] = test system: Rattus norvegicus; test: Antihyperlipidemic activity in Triton WR-1339-induced hyperlipidemic rat assessed as decrease in plasma triglyceride level at 100 mg/kg, po relative to control; design: scale not given: the % may be the effect or the level left
Outline: (§1)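 Triton WR-1339 given to rats to induce hyperlipidemia; oral dosing. Plasma TC, PL, TG in mg/dL; PHLA as […]/h/mL plasma. Mean ± SD of six rats; Triton group compared with control, Triton plus dosed group compared with Triton group.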

[2] = test system: Rattus norvegicus; test: Antihyperlipidemic activity in Triton WR-1339-induced hyperlipidemic rat assessed as decrease in plasma phospholipid level at 100 mg/kg, po relative to control; design: scale not given: the % may be the effect or the level left; outline: as §1
[3] = test system: Rattus norvegicus; test: Antihyperlipidemic activity in Triton WR-1339-induced hyperlipidemic rat assessed as decrease in plasma total cholesterol level at 100 mg/kg, po relative to control; design: scale not given: the % may be the effect or the level left; outline: as §1
[4] = test system: Rattus norvegicus; test: Antihyperlipidemic activity in Triton WR-1339-induced hyperlipidemic rat assessed as increase in PHLA enzyme level at 100 mg/kg, po; outline: as §1
[5] = test system: Rattus norvegicus; test: Antihyperlipidemic activity in Triton WR-1339-induced hyperlipidemic rat assessed as increase in LCAT enzyme level at 100 mg/kg, po; outline: as §1
[6] = test system: Rattus norvegicus; test: Antihyperlipidemic activity in HFD-induced hyperlipidemic Charles Foster rat assessed as decrease in plasma LDL-triglyceride level at 100 mg/kg, po administered for 4 weeks relative to control; design: scale not given: the % may be the effect or the level left
Outline: (§2)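 After 4 weeks high-fat feeding plus 4 weeks daily dosing, overnight fast, retro-orbital blood into EDTA tubes. Serum split into VLDL, LDL and HDL by polyanionic precipitation; each fraction assayed for TC, PL, TG and apoprotein (mg/dL plasma). Pooled data from 6 rats/group, mean ± SD, dosed groups compared with high-fat group.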

[7] = test system: Rattus norvegicus; test: Antihyperlipidemic activity in HFD-induced hyperlipidemic Charles Foster rat assessed as decrease in plasma VLDL-apoprotein level at 100 mg/kg, po administered for 4 weeks relative to control; design: scale not given: the % may be the effect or the level left; outline: as §2
[8] = test system: Rattus norvegicus; test: Antihyperlipidemic activity in HFD-induced hyperlipidemic Charles Foster rat assessed as decrease in serum phospholipid level at 100 mg/kg, po administered for 4 weeks relative to control; design: scale not given: the % may be the effect or the level left
Outline: (§3)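 Male Charles Foster rats (200−225 g): high-fat diet 4 weeks, then diet plus daily dosing 4 weeks. Overnight fast, retro-orbital blood in EDTA (3 mg/mL blood), centrifuged to serum. TC, PL, TG in mg/dL; LCAT as nmol cholesterol released/h/L plasma. Mean ± SD; dosed groups compared with high-fat group, P by significance levels.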

[9] = test system: Rattus norvegicus; test: Antihyperlipidemic activity in HFD-induced hyperlipidemic Charles Foster rat assessed as decrease in serum total cholesterol level at 100 mg/kg, po administered for 4 weeks relative to control; design: scale not given: the % may be the effect or the level left; outline: as §3
[10] = test system: Rattus norvegicus; test: Antihyperlipidemic activity in HFD-induced hyperlipidemic Charles Foster rat assessed as decrease in plasma LDL-total cholesterol level at 100 mg/kg, po administered for 4 weeks relative to control; design: scale not given: the % may be the effect or the level left; outline: as §2
[11] = test system: Rattus norvegicus; test: Antihyperlipidemic activity in HFD-induced hyperlipidemic Charles Foster rat assessed as increase in [I125]-LDL catabolism in plasma membrane of liver at 100 mg/kg/day, po administered for 4 weeks
Outline: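 Rats on 8 weeks total of high-fat diet, dosed daily for the last 4 weeks, then sacrificed. Human serum LDL radiolabeled with I125; specific binding to liver plasma membrane preparation measured as receptor-mediated LDL catabolism. Mean ± SD, n = 6.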

[12] = test system: Rattus norvegicus; test: Antihyperlipidemic activity in HFD-induced hyperlipidemic Charles Foster rat assessed as decrease in liver triglyceride level at 100 mg/kg, po administered for 4 weeks relative to control; design: scale not given: the % may be the effect or the level left
Outline: (§4)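 Adult male Charles Foster rats (200−225 g), high-fat diet 4 weeks, then diet plus daily dosing 4 more weeks; overnight fast, sacrifice, liver washed in cold 0.15 M KCl and held at 4 °C. Lipids extracted from liver homogenate in CHCl3/CH3OH (2:1 v/v), TC, PL and TG read in mg/g; pooled data from 6 rats/group, mean ± SD.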

[13] = test system: Rattus norvegicus; test: Antihyperlipidemic activity in HFD-induced hyperlipidemic Charles Foster rat assessed as decrease in liver phospholipid level at 100 mg/kg, po administered for 4 weeks relative to control; design: scale not given: the % may be the effect or the level left; outline: as §4
[14] = test system: Rattus norvegicus; test: Antihyperlipidemic activity in HFD-induced hyperlipidemic Charles Foster rat assessed as decrease in liver total cholesterol level at 100 mg/kg, po administered for 4 weeks relative to control; design: scale not given: the % may be the effect or the level left; outline: as §4
[15] = test system: Rattus norvegicus; test: Antihyperlipidemic activity in HFD-induced hyperlipidemic Charles Foster rat assessed as increase in plasma HDL-triglyceride level at 100 mg/kg, po administered for 4 weeks relative to control; outline: as §2
[16] = test system: Rattus norvegicus; test: Antihyperlipidemic activity in HFD-induced hyperlipidemic Charles Foster rat assessed as increase in cholic acid excretion in feces at 100 mg/kg/day, po administered for 4 weeks measured after 30 days relative to control
Outline: (§5)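 Rats fed high-fat diet 4 weeks, then diet plus daily dosing 4 weeks. Cholic and deoxycholic acid excreted in feces measured; dosed groups compared with high-fat group, control compared with high-fat group.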

[17] = test system: Rattus norvegicus; test: Antihyperlipidemic activity in HFD-induced hyperlipidemic Charles Foster rat assessed as decrease in plasma LDL-apoprotein level at 100 mg/kg, po administered for 4 weeks relative to control; design: scale not given: the % may be the effect or the level left; outline: as §2
[18] = test system: Rattus norvegicus; test: Antihyperlipidemic activity in HFD-induced hyperlipidemic Charles Foster rat assessed as increase in deoxycholic acid excretion in feces at 100 mg/kg/day, po administered for 4 weeks measured after 30 days relative to control; outline: as §5
[19] = test system: Rattus norvegicus; test: Antihyperlipidemic activity in HFD-induced hyperlipidemic Charles Foster rat assessed as decrease in plasma VLDL-total cholesterol level at 100 mg/kg, po administered for 4 weeks relative to control; design: scale not given: the % may be the effect or the level left; outline: as §2
[20] = test system: Rattus norvegicus; test: Antihyperlipidemic activity in HFD-induced hyperlipidemic Charles Foster rat assessed as decrease in serum triglyceride level at 100 mg/kg, po administered for 4 weeks relative to control; design: scale not given: the % may be the effect or the level left; outline: as §3
[21] = test system: Rattus norvegicus; test: Antihyperlipidemic activity in HFD-induced hyperlipidemic Charles Foster rat assessed as increase in plasma HDL-total cholesterol level at 100 mg/kg, po administered for 4 weeks relative to control; outline: as §2
[22] = test system: Rattus norvegicus; test: Antihyperlipidemic activity in HFD-induced hyperlipidemic Charles Foster rat assessed as reactivation of LPL activity at 100 mg/kg, po administered for 4 weeks relative to control
Outline: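 Male Charles Foster rats fed high-fat diet 4 weeks, then diet plus daily dosing 4 weeks. Liver homogenized (10% w/v) in cold 100 mM phosphate buffer pH 7.2; total lipolytic LPL activity read as nmol free fatty acid formed/h/mg protein; pooled data from 6 rats/group, mean ± SD.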

[23] = test system: Rattus norvegicus; test: Antihyperlipidemic activity in HFD-induced hyperlipidemic Charles Foster rat assessed as decrease in plasma LDL-phospholipid level at 100 mg/kg, po administered for 4 weeks relative to control; design: scale not given: the % may be the effect or the level left; outline: as §2
[24] = test system: Rattus norvegicus; test: Antihyperlipidemic activity in HFD-induced hyperlipidemic Charles Foster rat assessed as decrease in plasma VLDL-triglyceride level at 100 mg/kg, po administered for 4 weeks relative to control; design: scale not given: the % may be the effect or the level left; outline: as §2
[25] = test system: Rattus norvegicus; test: Antihyperlipidemic activity in HFD-induced hyperlipidemic Charles Foster rat assessed as increase in serum LCAT enzyme level at 100 mg/kg, po administered for 4 weeks relative to control; outline: as §3
[26] = test system: Rattus norvegicus; test: Antihyperlipidemic activity in HFD-induced hyperlipidemic Charles Foster rat assessed as increase in plasma HDL-phospholipid level at 100 mg/kg, po administered for 4 weeks relative to control; outline: as §2
[27] = test system: Rattus norvegicus; test: Antihyperlipidemic activity in HFD-induced hyperlipidemic Charles Foster rat assessed as increase in plasma HDL-apoprotein level at 100 mg/kg, po administered for 4 weeks relative to control; outline: as §2
[28] = test system: Rattus norvegicus; test: Antihyperlipidemic activity in HFD-induced hyperlipidemic Charles Foster rat assessed as decrease in plasma VLDL-phospholipid level at 100 mg/kg, po administered for 4 weeks relative to control; design: scale not given: the % may be the effect or the level left; outline: as §2

CCOC(=O)COc1ccc(C(c2c[nH]c3ccccc23)c2c[nH]c3ccccc23)cc1
Activity [1]: 10%
Activity [2]: 25%
Activity [3]: 12%

CCOC(=O)C(C)Oc1ccc(C(c2c(C)[nH]c3ccccc23)c2c(C)[nH]c3ccccc23)cc1 (stereo not drawn)
Activity [1]: 8%
Activity [2]: 5%
Activity [3]: 9%

CCOC(=O)C(C)(C)Oc1ccc(C(c2cn(C)c3ccccc23)c2cn(C)c3ccccc23)cc1
Activity [1]: 5%
Activity [2]: 9%
Activity [3]: 10%

CCOC(=O)C(C)Oc1ccc(C(c2cn(C)c3ccccc23)c2cn(C)c3ccccc23)cc1 (stereo not drawn)
Activity [1]: 8%
Activity [2]: 6%
Activity [3]: 10%

CCOC(=O)C(C)Oc1ccc(C(c2c(C)n(C)c3ccccc23)c2c(C)n(C)c3ccccc23)cc1 (stereo not drawn)
Activity [1]: 6%
Activity [2]: 10%
Activity [3]: 10%

Cc1ccc(C)c(OCCCC(C)(C)C(=O)O)c1 [GEMFIBROZIL]
Activity [1]: 35%
percent increase [4]: 27%
Activity [2]: 35%
Activity [3]: 33%
Activity [5]: 27 nmol/h/mL

CCOC(=O)C(C)(C)Oc1ccc(C(c2cn(CC)c3ccccc23)c2cn(CC)c3ccccc23)cc1
Activity [1]: 9%
Activity [2]: 9%
Activity [3]: 11%

CC(C)OC(=O)C(C)(C)Oc1ccc(C(=O)c2ccc(Cl)cc2)cc1 [FENOFIBRATE]
Activity [6]: 27%
Activity [7]: 35%
Activity [8]: 34%
Activity [9]: 36%
Activity [10]: 28%
Activity [11]: 30%
Activity [12]: 34%
Activity [13]: 33%
Activity [14]: 37%
Activity [15]: 16%
Activity [16]: 31%
Activity [17]: 28%
Activity [18]: 33%
Activity [19]: 28%
Activity [20]: 33%
Activity [21]: 16%
Activity [22]: 26%
Activity [23]: 28%
Activity [24]: 30%
Activity [25]: 34%
Activity [26]: 15%
Activity [27]: 17%
Activity [28]: 24%

CCOC(=O)CCCOc1ccc(C(c2c[nH]c3ccccc23)c2c[nH]c3ccccc23)cc1
Activity [1]: 12%
Activity [2]: 15%
Activity [3]: 12%

CCOC(=O)COc1ccc(C(c2cn(C)c3ccccc23)c2cn(C)c3ccccc23)cc1
Activity [1]: 9%
Activity [2]: 12%
Activity [3]: 10%

CCOC(=O)COc1ccc(C(c2cn(CC)c3ccccc23)c2cn(CC)c3ccccc23)cc1
Activity [1]: 10%
Activity [2]: 6%
Activity [3]: 12%

CCOC(=O)C(C)(C)Oc1ccc(C(c2c[nH]c3ccccc23)c2c[nH]c3ccccc23)cc1
Activity [1]: 6%
Activity [2]: 9%
Activity [3]: 9%
